According to paper PMC3716464 (Angewandte Chemie (International ed. in English), 2009):

Test system: b(h)CAII
Assay: dot blot detection of b
Format: binding, bovine; human
Conditions: biligand in 0.1% serum, compared with triligand in 10% porcine serum
Procedure, shortened: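 Dot blot with the test peptide as capture agent for b(h)CAII in 10% porcine serum, varying protein amount to find the detection limit. For comparison, the biligand anchor served as capture agent in 0.1% serum.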

In the case of `C#CC[C@@H](N)C(=O)N[C@H](CCCCN)C(=O)N[C@H](Cc1c[nH]c2ccccc12)C(=O)N[C@H](CC(C)C)C(=O)N[C@H](Cc1c[nH]c2ccccc12)C(=O)NCC(=O)N[C@H](CC(C)C)C(=O)N[C@@H](CCCCn1cc(C[C@@H](NC(=O)[C@@H](CCCCN)NC(=O)[C@@H](Cc2ccccc2)NC(=O)[C@@H](Cc2c[nH]c3ccccc23)NC(=O)[C@@H](CC(C)C)NC(=O)[C@@H](CCCCN)NC(=O)[C@H](N)CC(C)C)C(N)=O)nn1)C(N)=O` [(D-Pra)-kwlwGl-Tz1-kfwlkl], the “reduction in sensitivity (biligand anchor as capture agent versus triligand)” value is reported as “more than 10 fold”.
